The results in this text go back to ChEMBL document CHEMBL4020757, “Lathyrol and epoxylathyrol derivatives: Modulation of Cdr1p and Mdr1p drug-efflux transporters of Candida albicans in Saccharomyces cerevisiae model” (Bioorg Med Chem, 2017).

In brackets after ≈: the same amount, converted by molar mass.

In data set [1] the test system is Saccharomyces cerevisiae. Briefly: Synergistic antifungal activity against Saccharomyces cerevisiae AD1-8u(-) assessed as ratio of compound MIC80 in combinantion with fluconazole to compound alone MIC80 by checkerboard method. It counts as functional. Put shortly: (§1)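 Checkerboard per CLSI with 10⁴ cells of AD-CDR1, AD-MDR1 or AD1-8u⁻, grown 48 h at 30 °C. Fluconazole 4-209 μM crossed with compound 0.25-400 μM, growth read by optical density. Compound FIC is the compound MIC in combination with fluconazole divided by its MIC alone.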

The subject of data set [2] is Candida albicans. Description: Inhibition of Candida albicans CDR1 expressed in Saccharomyces cerevisiae AD assessed as potentiation of fluconazole-induced antifungal activity against Saccharomyces cerevisiae AD by checkerboard method. Put shortly: (§2)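 Checkerboard per CLSI in AD1-8u⁻ control, AD-CDR1 or AD-MDR1 cells (10⁴ cells) grown 48 h at 30 °C. Fluconazole 4-209 μM crossed with compound 0.25-400 μM. Growth read by optical density. FIC of each agent is its MIC in combination divided by its MIC alone. FICI is the sum of the fluconazole and compound FICs, with values below 0.5 taken as synergy.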

Data set [3] can be described thus: Lipophilicity, log P of the compound. It counts as physicochemical. The settings on record: octanol/water.
Data set [4] concerns Saccharomyces cerevisiae. Description: Potentiation of fluconazole-induced antifungal activity against Saccharomyces cerevisiae AD1-8u(-) by checkerboard method. It counts as functional. Put shortly: as §2
In data set [5] the test system is Candida albicans. Briefly: Inhibition of Candida albicans CDR1 expressed in Saccharomyces cerevisiae AD assessed as reduction in nile red dye efflux at 70 uM after 30 mins by flow cytometry relative to control. Put shortly:
(§3)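 AD-CDR1 or AD-MDR1 cells grown in YEPD at 30 °C with shaking from OD600 0.1 to 0.25, then resuspended as a 5% suspension in 1:2 YEPD:water. Nile Red (final 7 μM) added with or without compound at 70 μM, 30 min at 30 °C. Cells washed twice and 10,000 cells analysed by flow cytometry. Efflux rate expressed relative to untreated control cells. Means ± SD, three independent experiments.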
In general terms: A flow cytometer gives signals particle by particle.

Data set [6] has as its system Candida albicans. Description: Inhibition of Candida albicans CDR1 expressed in Saccharomyces cerevisiae AD assessed as ratio of compound MIC80 in combinantion with fluconazole to compound alone MIC80 for Saccharomyces cerevisiae AD by checkerboard method. The procedure, abridged: as §1
For data set [7], the system named is Candida albicans. Briefly: Inhibition of Candida albicans MDR1 expressed in Saccharomyces cerevisiae AD assessed as ratio of compound MIC80 in combinantion with fluconazole to compound alone MIC80 for Saccharomyces cerevisiae AD by checkerboard method. The procedure, abridged:
as §1

The test system of data set [8] is Saccharomyces cerevisiae. Briefly: Antifungal activity against Saccharomyces cerevisiae AD over-expressing Candida albicans MDR1 after 48 hrs. It counts as functional. Put shortly:
(§4)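 Yeast (10⁴ cells) grown in YEPD at 30 °C for 48 h with inhibitors at 0.25-400 μM (DMSO stocks); growth read by optical density, inhibitor-free growth set as 100%. MIC80 = concentration giving 80% growth inhibition. RI = MIC80 in AD-CDR1 or AD-MDR1 divided by MIC80 in control AD1-8u⁻. Means ± SD, duplicate samples, at least three independent experiments.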

In data set [9] the test system is Candida albicans. Description: Inhibition of Candida albicans MDR1 expressed in Saccharomyces cerevisiae AD assessed as potentiation of fluconazole-induced antifungal activity against Saccharomyces cerevisiae AD by checkerboard method. Put shortly: as §2
For data set [10], the system named is Candida albicans. Briefly: Inhibition of Candida albicans MDR1 expressed in Saccharomyces cerevisiae AD assessed as reduction in nile red dye efflux at 70 uM after 30 mins by flow cytometry relative to control. The procedure, abridged: as §3
For data set [11], the system named is Saccharomyces cerevisiae. Briefly: Antifungal activity against Saccharomyces cerevisiae AD over-expressing Candida albicans CDR1 after 48 hrs. It counts as functional. The procedure, abridged: as §4
In data set [12] the test system is Saccharomyces cerevisiae. Briefly: Antifungal activity against Saccharomyces cerevisiae AD1-8u(-) after 48 hrs. It counts as functional. The procedure, abridged:
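S. cerevisiae AD1-8u⁻ control strain revived from glycerol stock on YEPD plates and grown in YEPD at 30 °C. 10⁴ cells exposed to compound at 0.25-400 μM for 48 h at 30 °C. Growth read as optical density, with no-inhibitor growth as 100%. MIC80 is the concentration giving 80% growth inhibition. Means ± SD of duplicates from at least three independent experiments.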

The subject of data set [13] is Saccharomyces cerevisiae. Briefly: Resistance index, ratio of MIC80 for Saccharomyces cerevisiae AD over-expressing Candida albicans MDR1 to MIC80 for Saccharomyces cerevisiae AD1-8u(-). It counts as functional. The procedure, abridged:
as §4

Data set [14] relates to Saccharomyces cerevisiae. Description: Resistance index, ratio of MIC80 for Saccharomyces cerevisiae AD over-expressing Candida albicans CDR1 to MIC80 for Saccharomyces cerevisiae AD1-8u(-). It is filed as functional. The procedure, abridged: as §4
Data set [15] has as its system Candida albicans. Briefly: Inhibition of Candida albicans CDR1 expressed in Saccharomyces cerevisiae AD assessed as potentiation of fluconazole-induced antifungal activity against Saccharomyces cerevisiae AD by measuring fold reduction in fluconazole MIC80 by checkerboard method. Put shortly:
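AD-CDR1 cells (10⁴) grown 48 h at 30 °C in a CLSI checkerboard, fluconazole 4-209 μM crossed with compound 0.25-400 μM, growth read by optical density. Fold reduction is derived from the fluconazole MIC alone versus the fluconazole MIC in combination.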

As usually defined, the logP is a log measure of how a compound divides between an organic and an aqueous phase. Higher therefore signals higher lipophilicity. In general, inhibition refers to the change of the read-out against control, counted positive when it falls. One may read the MIC80 as an inhibitory concentration at the 80% level, which refers to growth in some studies and to a panel of isolates in others. Read a high MIC80 as lower susceptibility. `C=C1CC[C@H]2[C@@H](/C=C(\C)C(=O)[C@@]3(O)C[C@H](C)[C@H](O)[C@@H]3[C@H]1OC(=O)c1cccc(C(F)(F)F)c1)C2(C)C`: the Ratio stood at 1 in [1]; 0.5 in data set [6]; 1 in data set [7]; 0.87 in data set [13]; 0.99 in [14]. Besides, the fractional inhibitory concentration index (FICI) in [2] is 0.52; in data set [4], 2; in data set [9], 1.3. For the same molecule, the lipophilicity (logP) in data set [3] was found to be 3.41. For the same molecule, the inhibition in data set [5] is 70%; in data set [10], 25%. Moreover, the MIC80 worked out at 867 µM (≈ 439 µg/mL) in [8], 982 µM (≈ 497 µg/mL) in [11] and 988 µM (≈ 500 µg/mL) in data set [12]. Further, the fold change (FC) in data set [15] amounted to 52.
